# Source: the RNAGym collection of RNA variant scans (doi:10.1126/science.aae0568)
# This sample holds only a part of the variants without activity.
# B1: tRNA (parent)
# chain: GUUCCGUUGGCGUAAUGGUAACGCGUCUCCCUCCUAAGGAGAAGACUGCGGGUUCGAGUCCCGUACGGAACG
# Variants of: B1
# Assay: yeast fitness relative to wild type (ratio to wild type); higher = fitter; tRNA-Arg(CCU), competitive growth, 37 C, YPD
# In short: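 Variants of the tRNA-Arg(CCU) gene, chemically synthesised with a 3% per-site mutation rate at 69 sites, were placed at the native genomic locus in Saccharomyces cerevisiae. The pooled strains were competed in YPD at 37°C for 24 hours in six parallel replicates. Gene amplicons from the start population and from each end population were read by 100-nucleotide paired-end sequencing. Darwinian fitness relative to wild type came from changes in genotype frequencies; genotypes needed ≥ 100 starting reads, and estimates < 0.5 were set to 0.5.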
row,Variant,yeast fitness
1,GUUCCGUUGGCGUAAAGGUAACGCGUCUCCCUCCUAAGGAGAAGACCGCGGGUUCGAGUCCCGUACGGAGCG,0.78
2,GUUCCGUUGGCGUAAAGGUAACGCGUCUCCCUCCUAAGGAGAAGACUUCGGGUUCGAGUCCCGUACGGAACG,0.754
3,GUUCCGUUGGCGUAAAGGUAACGCGUCUCCGUCCUAAGGAGAAGACUGCGGGUUCGAGUCCCGUUCGGAGCG,≤ 0.5
4,GUUCCGUUGGCGUAAAGGUAACGCGUCUCCCUCCUAAGGAGAAGACUGCGGAUUCGCGUCCCGUACGGAACG,0.571
5,GUUCCGUUGGCGUAAAGGUAAUGCGCCUCCCUCCUAAGGAGAAGACUGCGGGUGCGAGUCCCGUAAGGAACG,0.58
6,GUUCCGUUGGCGUAAAGGUAACGUGUCUCGCUCCAAAGGAGAAGACUGCGGGUUCGAGUCCCGUACGGAACG,0.539
7,GUUCCGUUGGCGUAAAGGUAACGCGUCCCCCUCCUAAGGAGAAGACUGCGGGUUCGAGUCCCGUACGGACCG,0.569
8,GUUCCGUUGGCGUAAAGGUAACGAGUCUCCCUCCUAAGGAGAGGACUGCGGGUUCGAGUCCCGUACGGAACG,≤ 0.5
9,GUUCCGUUGGCGUAAAGGUAACGCGUCUCCGUCCUAAGGAGAAGACUGCGGGUUCGAGUCCCGUCCGGAACG,0.619
10,GUUCCGUUGGCGUAAAGGUAACGCGUCUCCCUCCUAAGGAGAAGACUGCGGGUUCGAGUCCUGUACGGAACG,0.918
11,GUUCCGUUGGCGUAACGGUACUGCGUCUCCCUCCUAAGGAGAAGACUGCGGGUUCGAGUCCCGUACGGAACG,≤ 0.5
12,GUUCCGUUGGCGUAAAGAUAACGCGUCUCCUUCCUAAGGAGAAGACUGCGGGUUCGAGUCCCGUACGGAACG,≤ 0.5
13,GUUCCGUUGGCGUAAAGGUAACGCGUCUCCGUCCUAAGGAGAAGACUGCGGGUUCGAGUCCCGUACGGAACG,0.87
14,GUUCCGUUGGCGUAACGGUAACGCGUCUCCCUCCUAAGGAGAAGACUGCGGGUUCGAGUCCCGUACGGGGCG,0.745
15,GUUCCGUUGGCGUAAAGGAAACGCGUCUCCCUCCUAAGGAGAAGAUUGCGGGUUCGAGUCGCGUACGGAACG,0.571
16,GUUCCGUUGGCGUAAAGGUAACGGGUCUCCCUCCUAAGGAGAAGACUGCGGGUUCAAGUCCCGUACGGAACG,≤ 0.5
17,GUUCCGUUGGCGUAAAGGUAACGCGUCUCCCUCCUAAGGACAAGCCUGCGGGUUCGAGUCCCGUACGGAACG,≤ 0.5
18,GUUCCGUUGGCGUAAAGGUAACGCGUCUCCCUCCUAAGGAGAAGAGUGCGGGUUCGAGUCCCGUACGGAGCG,0.604
19,GUUCCGUUGGCGUAACGGUAAAGCGUCUCCCUCCUAAGGAGAAGACUGCGGGCUCGAGUCCCGUACGGAACG,0.629

row,Variant,yeast fitness
1,GUUCCGUUGGCGUAAAGGUAACGCGUCUCCCUCCCAAGGAGAAGACUGCGGGUUCGAGUCCCGUACGGAACG,0.91
2,GUUCCGUUGGCGUAAAGGUAACGCGUCUCCCUCCUAAGGAGAAGAGUGCGGGUUCGGGUCACGUACGGAACG,≤ 0.5
3,GUUCCGUUGGCGUAAAGCUAACGCGACUCCCUCCUAAGGAGAAGACCGCGGGUUCGAGUCCCGUCCGGAACG,≤ 0.5
4,GUUCCGUUGGCGUAACGGUAACGCGUCUCCCUCCUAAGGAGGAGACUGCGGGUUCGAGUCCCGUACAGAACG,≤ 0.5
5,GUUCCGUUGGCGUAAAGAUAACGCGUCUCCUUCCUAAGGAGAAGACUGCGGGUUCGAGUCCCGUGCGGAACG,0.548
6,GUUCCGUUGGCGUAAAGGUAACGCGUCUCCCUCCUAAGAAGGAGACUGCGGGUUAGAGUCCAGUACGGAACG,≤ 0.5
7,GUUCCGUUGGCGUAAAGGGAACGCGUCUCCCUUCUAAGGCAACGACUGCGGGUUCGAGUCGCGUACGGAACG,≤ 0.5
8,GUUCCGUUGGCGUAAAGAUAACGCGUCUCCCUCCUAAGGAGAAGACUGCGGGUUCAAGUCCCGUACCGAACG,≤ 0.5
9,GUUCCGUUGGCGUAAAGGUAACGCGUCUCCAUCCUAAGGCGAAGACUGCGGGUUCGAGUCCCGUACGGAACG,≤ 0.5
10,GUUCCGUUGGCGUAAAGGUAACGCGUCUCCCUCCUAAGGAAAAGACUGCGGGUUCGAGUCCCGUACGGAACG,1.1
11,GUUCCGUUGGCGUAAAGGUAACGCGUCCCCCUCCUAAGGAGAAGACCGCGGGUUCGAGUCCCGUACGGAACG,0.79
12,GUUCCGUUGGCGUAAAGGUAACGCGUCUCCCUCUUAAGGAGAAGACUGCGGGUUCGAGUCCCGUACGGAUCG,≤ 0.5
13,GUUCCGUUGGCGUAAAGGUAACGCGUCUCUCUCCUAAGGAGAAGGCUGCGGGUUCGAGUCCCGUACGGAACG,≤ 0.5
14,GUUCCGUUGGCGUAAAGGUAACGCGUCUCCAUCCUAAGGCGAAGACUGCGGCUUCGAGUCCCGUACGGAACG,≤ 0.5
15,GUUCCGUUGGCGUAACGGUAACGCGUCUCCCUCCUAGGGAGCAGACUGCGGGUUCGAGUCCCGUACGGUACG,≤ 0.5
16,GUUCCGUUGGCGUAAAGGUAAACCGUCUCCCUCUUGAGGUGAAGACUGCGGGUUCGAGUCCCGUACGGAACG,≤ 0.5
17,GUUCCGUUGGCGUAAAGGUAACGCGUCUCCCUCCUAAGGAGAAGACUGCGGGUUAGAGUCCCGUACGGCACG,≤ 0.5
18,GUUCCGUUGGCGUAAAGGUAACGCGACUCGCUCCUAAGGAGAAGACUGCGGGUUCGAGCCCCGUACGGAACG,≤ 0.5
